The values that follow come from ChEMBL document CHEMBL3600304, “Gageopeptins A and B, new inhibitors of zoospore motility of the phytopathogen Phytophthora capsici from a marine-derived bacterium Bacillus sp. 109GGC020” (Bioorg Med Chem Lett, 2015).

Assay [1] concerns Phytophthora capsici. Nature of the assay: Inhibition of Phytophthora capsici zoospore motility at 5 ug/ml by homogeneous solution method. It counts as functional, organism-based. The settings on record: TDE = time-dependent effect.
Assay [2] deals with Phytophthora capsici. In words: Inhibition of Phytophthora capsici zoospore motility after 15 to 60 mins by homogeneous solution method. It counts as functional, organism-based.
Assay [3] deals with Phytophthora capsici. In words: Inhibition of Phytophthora capsici zoospore motility at 1 ug/ml after 15 to 60 mins by homogeneous solution method. It counts as functional, organism-based.
In assay [4] the test system is Phytophthora capsici. In words: Induction of Phytophthora capsici zoospore lytic activity at 1 ug/ml after 5 to 60 mins by homogeneous solution method. It counts as functional, organism-based.
Assay [5] concerns Phytophthora capsici. In words: Induction of Phytophthora capsici zoospore lytic activity at 10 ug/ml after 60 mins by homogeneous solution method. It is filed as functional, organism-based.
Assay [6] deals with Phytophthora capsici. In words: Induction of Phytophthora capsici zoospore lytic activity at 50 ug/ml after 30 mins by homogeneous solution method. It is filed as functional, organism-based.
The test system of a further assay is Rhizoctonia solani. Nature of the assay: Antifungal activity against Rhizoctonia solani by broth dilution assay. It counts as functional. In outline: (§1)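 Broth dilution assay for the minimum growth-inhibitory concentration against Gram-positive and Gram-negative bacteria and fungi. Each organism was cultured under its own growth conditions.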
For the next assay, the system named is Colletotrichum acutatum. In words: Antifungal activity against Colletotrichum acutatum by broth dilution assay. It is filed as functional. In outline: as §1
Background: In broth dilution the organism is exposed to a series of concentrations in liquid medium.

The next assay deals with Botrytis cinerea. In words: Antifungal activity against Botrytis cinerea by broth dilution assay. It counts as functional. In outline:
as §1

A further assay concerns Staphylococcus aureus. In words: Antibacterial activity against Staphylococcus aureus by broth dilution assay. It is filed as functional. The essentials:
as §1

Another assay concerns Bacillus subtilis. In words: Antibacterial activity against Bacillus subtilis by broth dilution assay. It is filed as functional. The essentials:
as §1

In the next assay the test system is Salmonella typhi. Nature of the assay: Antibacterial activity against Salmonella typhi by broth dilution assay. It is filed as functional, Salmonella enterica subsp. enterica serovar Typhi. The settings on record: Salmonella enterica. In outline: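 Broth dilution test giving the minimum concentration that inhibits growth, run against Gram-positive and Gram-negative bacteria. Growth conditions were kept specific to each organism during culture.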

For the next assay, the system named is Pseudomonas aeruginosa. In words: Antibacterial activity against Pseudomonas aeruginosa by broth dilution assay. It is filed as functional. The essentials: as §1
Assay [7] deals with Phytophthora capsici. Nature of the assay: Inhibition of Phytophthora capsici zoospore motility at 500 ug/ml after 15 to 60 mins by homogeneous solution method. It is filed as functional, organism-based.
For assay [8], the system named is Phytophthora capsici. Nature of the assay: Induction of Phytophthora capsici zoospore lytic activity at 500 ug/ml after 5 to 60 mins by homogeneous solution method. It is filed as functional, organism-based.

Values after ≈ are worked out from the molar mass of the structure shown. Active and inactive are the calls of the source. No cut-off for these calls is given here. Where a SMILES comes first, the peptide text is derived from it.

Usually IC50 stands for the concentration that inhibits the measured activity by half. Read a high IC50 as weaker potency in that assay. For orientation: MIC means the least concentration at which growth counts as inhibited. The low end stands for a more susceptible organism, the high end for a less susceptible organism.

With `CCC(C)CC(C)CCCCCCCC[C@@H]1CC(=O)N[C@@H](CCC(=O)O)C(=O)N[C@@H](C(C)C)C(=O)N[C@@H](CC(C)C)C(=O)N[C@@H](C)C(=O)N[C@@H](CC(=O)O)C(=O)N[C@@H](CC(C)C)C(=O)N[C@@H](CC(C)C)C(=O)O1` (stereo partly drawn) (HELM PEPTIDE1{E.V.L.A.D.L.L}|CHEM1{[CCC(C)CC(C)CCCCCCCC[C@H](CC(=O)[*:1])O[*:2]]}$PEPTIDE1,CHEM1,1:R1-1:R1|PEPTIDE1,CHEM1,7:R2-1:R2$$$V2.0), the inhibition entry is “tde” in the assay on Phytophthora capsici [1] and “Dose-dependent effect” in the assay on Phytophthora capsici [2]. Moreover, the IC50 in the assay with Phytophthora capsici [2] amounted to 1 µg/mL (≈ 0.965 µM). For the same compound, the inhibition result with Phytophthora capsici [3] was “Active”. Further, the result in the assay on Phytophthora capsici [4], with Phytophthora capsici [5] and with Phytophthora capsici [6] was Active. Further, the MIC came to 4 µg/mL (≈ 3.86 µM) against Rhizoctonia solani; 8 µg/mL (≈ 7.72 µM) against Colletotrichum acutatum; 4 µg/mL (≈ 3.86 µM) against Botrytis cinerea; 16 µg/mL (≈ 15.4 µM) in the assay with Staphylococcus aureus; 16 µg/mL (≈ 15.4 µM) in the assay with Bacillus subtilis; 16 µg/mL (≈ 15.4 µM) in the assay with Salmonella typhi. In addition, in the assay with Pseudomonas aeruginosa, the MIC turned out to be 16 µg/mL (≈ 15.4 µM).

Take `CCC(C)CCCCCCCCCC[C@@H]1CC(=O)N[C@@H](CCC(=O)O)C(=O)N[C@@H](C(C)C)C(=O)N[C@@H](CC(C)C)C(=O)N[C@@H](C)C(=O)N[C@@H](CC(=O)O)C(=O)N[C@@H](CC(C)C)C(=O)N[C@@H](CC(C)C)C(=O)O1` (stereo partly drawn) (HELM PEPTIDE1{E.V.L.A.D.L.L}|CHEM1{[CCC(C)CCCCCCCCCC[C@H](CC(=O)[*:1])O[*:2]]}$PEPTIDE1,CHEM1,1:R1-1:R1|PEPTIDE1,CHEM1,7:R2-1:R2$$$V2.0): the values for the inhibition result in the assay with Phytophthora capsici [1] and in the assay on Phytophthora capsici [2] were “tde” and “Dose-dependent effect”, respectively. In addition, the IC50 in the assay with Phytophthora capsici [2] was found to be 400 µg/mL (≈ 391 µM). The inhibition result in the assay with Phytophthora capsici [7] was “Active”. Further, the outcome in the assay with Phytophthora capsici [8] was inactive. Besides, the MIC in the assay on Rhizoctonia solani turned out to be 8 µg/mL (≈ 7.83 µM); in the assay on Colletotrichum acutatum, 8 µg/mL (≈ 7.83 µM); in the assay with Botrytis cinerea it was 8 µg/mL (≈ 7.83 µM); against Staphylococcus aureus, 16 µg/mL (≈ 15.7 µM); in the assay on Bacillus subtilis, 32 µg/mL (≈ 31.3 µM); against Salmonella typhi, 32 µg/mL (≈ 31.3 µM). In addition, 16 µg/mL (≈ 15.7 µM) was the least that counted as inhibitory against Pseudomonas aeruginosa (MIC).

Regarding `C[C@@H]1[C@H](O)[C@@H](C)/C=C/C=C/C=C/C=C/C=C/C=C/C=C/[C@H](O[C@@H]2O[C@H](C)[C@@H](O)[C@H](N)[C@@H]2O)C[C@@H]2O[C@](O)(C[C@@H](O)C[C@@H](O)[C@H](O)CC[C@@H](O)C[C@@H](O)CC(=O)O[C@H]1C)C[C@H](O)[C@H]2C(=O)O` [AMPHOTERICIN B], the MIC in the assay on Rhizoctonia solani, with Colletotrichum acutatum and against Botrytis cinerea was 1 µg/mL (≈ 1.08 µM) each time.

Regarding `CC[C@H]1OC(=O)[C@H](C)[C@@H](O[C@H]2C[C@@](C)(OC)[C@@H](O)[C@H](C)O2)[C@H](C)[C@@H](O[C@@H]2O[C@H](C)C[C@H](N(C)C)[C@H]2O)[C@](C)(O)C[C@@H](C)CN(C)[C@H](C)[C@@H](O)[C@]1(C)O` [AZITHROMYCIN], the MIC in the assay on Staphylococcus aureus, against Bacillus subtilis, against Salmonella typhi and against Pseudomonas aeruginosa was 2 µg/mL (≈ 2.67 µM) each time.
